# According to ChEMBL document CHEMBL1138395, “Adamantane sulfone and sulfonamide 11-beta-HSD1 Inhibitors” (Bioorg Med Chem Lett, 2007):
# Experiments:
# [1] = biological target: T1, 11-beta-hydroxysteroid dehydrogenase 1 (Homo sapiens, UniProt P28845); assay: Inhibition of human HSD1 assessed as interconversion of cortisone to cortisol
# [2] = biological target: T2, 11-beta-hydroxysteroid dehydrogenase type 2 (Homo sapiens, UniProt P80365); assay: Inhibition of human HSD2 assessed as interconversion of cortisone to cortisol
# T2 sequence (P80365 whole entry): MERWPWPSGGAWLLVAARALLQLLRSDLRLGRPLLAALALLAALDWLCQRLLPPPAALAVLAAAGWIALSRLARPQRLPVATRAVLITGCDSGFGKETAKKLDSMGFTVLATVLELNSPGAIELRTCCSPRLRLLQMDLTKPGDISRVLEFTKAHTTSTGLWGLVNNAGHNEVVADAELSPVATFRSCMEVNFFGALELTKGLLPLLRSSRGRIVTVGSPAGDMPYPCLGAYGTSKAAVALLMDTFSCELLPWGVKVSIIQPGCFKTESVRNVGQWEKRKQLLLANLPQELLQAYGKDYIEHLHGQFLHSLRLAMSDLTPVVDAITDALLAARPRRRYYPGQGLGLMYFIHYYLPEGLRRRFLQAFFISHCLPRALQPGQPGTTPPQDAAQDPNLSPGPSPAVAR
# [3] = biological target: 11-beta-hydroxysteroid dehydrogenase 1 (Mus musculus, UniProt P50172); assay: Inhibition of mouse HSD1 assessed as interconversion of cortisone to cortisol
# In short: (§1)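 Enzyme inhibition measured as blocking the interconversion between cortisone and cortisol by mouse HSD1 (reported as Ki) or mouse HSD2 (reported as IC50); values are means of at least two experiments.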
# [4] = biological target: T3, 11-beta-hydroxysteroid dehydrogenase type 2 (Mus musculus, UniProt P51661); assay: Inhibition of mouse HSD2 assessed as interconversion of cortisone to cortisol; in short: as §1
# T3 sequence (P51661 whole entry): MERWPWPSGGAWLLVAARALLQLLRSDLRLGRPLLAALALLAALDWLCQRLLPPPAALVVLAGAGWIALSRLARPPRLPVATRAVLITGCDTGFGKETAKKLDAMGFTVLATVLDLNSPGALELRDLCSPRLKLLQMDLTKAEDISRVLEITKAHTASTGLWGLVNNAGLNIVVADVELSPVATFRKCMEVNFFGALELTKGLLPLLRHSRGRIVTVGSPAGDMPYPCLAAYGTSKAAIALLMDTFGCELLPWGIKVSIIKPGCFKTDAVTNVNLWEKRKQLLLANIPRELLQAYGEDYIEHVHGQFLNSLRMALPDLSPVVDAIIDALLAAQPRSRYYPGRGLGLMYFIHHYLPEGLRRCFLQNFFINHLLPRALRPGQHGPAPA
# [5] = biological target: T1, 11-beta-hydroxysteroid dehydrogenase 1; assay: Inhibition of human HSD1 expressed in HEK cells; assay type: cell-based, HEK293
# [6] = Metabolic stability in mouse liver microsomes assessed as compound remaining after 30 mins; assay type: ADME, Microsome; conditions: read-out: Stability
# In short: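 Test compound incubated with mouse liver microsomes for 30 min; percent of parent compound remaining afterward reported.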
# [7] = Half life in mouse at 10 mg/kg, iv; assay type: ADME, organism-based; parameters: dose 10 mg/kg, route intravenous; conditions: in vivo
# [8] = Volume of distribution at steady state in mouse at 10 mg/kg; assay type: ADME, organism-based; parameters: dose 10 mg/kg; conditions: in vivo, read-out: Vdss
# [9] = Volume of distribution at terminal phase in mouse at 10 mg/kg; assay type: ADME, organism-based; parameters: dose 10 mg/kg; conditions: in vivo, read-out: Vbeta
# [10] = Plasma clearance in mouse at 10 mg/kg, iv; assay type: ADME, organism-based; parameters: dose 10 mg/kg, route intravenous
# [11] = AUC in mouse at 10 mg/kg, po; assay type: ADME, organism-based; parameters: dose 10 mg/kg, route oral; conditions: plasma
# [12] = Oral bioavailability in mouse at 10 mg/kg; assay type: ADME, organism-based; conditions: in vivo
# Mus musculus [13] = assay: Ex vivo inhibition of liver 11-beta-HSD1 in DIO mouse at 30 mg/kg, po after 1 hr; assay type: functional
# In short: (§2)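 DIO mice dosed orally at 30 mpk; animals killed 1, 7 and 16 h after the dose and liver, fat and brain taken. Ex vivo 11-β-HSD1 activity (cortisol levels) in tissue was measured and percent inhibition expressed relative to vehicle-dosed animals; means from two animals per point.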
# Mus musculus [14] = assay: Ex vivo inhibition of liver 11-beta-HSD1 in DIO mouse at 30 mg/kg, po after 7 hrs; assay type: functional; in short: as §2
# Mus musculus [15] = assay: Ex vivo inhibition of liver 11-beta-HSD1 in DIO mouse at 30 mg/kg, po after 16 hrs; assay type: functional; in short: as §2
# Mus musculus [16] = assay: Ex vivo inhibition of fat 11-beta-HSD1 in DIO mouse at 30 mg/kg, po after 1 hr; assay type: functional; in short: as §2
# Mus musculus [17] = assay: Ex vivo inhibition of fat 11-beta-HSD1 in DIO mouse at 30 mg/kg, po after 7 hrs; assay type: functional; in short: as §2
# Mus musculus [18] = assay: Ex vivo inhibition of fat 11-beta-HSD1 in DIO mouse at 30 mg/kg, po after 16 hrs; assay type: functional; in short: as §2
# Mus musculus [19] = assay: Ex vivo inhibition of brain 11-beta-HSD1 in DIO mouse at 30 mg/kg, po after 1 hr; assay type: functional; in short: as §2
# Mus musculus [20] = assay: Ex vivo inhibition of brain 11-beta-HSD1 in DIO mouse at 30 mg/kg, po after 7 hrs; assay type: functional; in short: as §2
# Mus musculus [21] = assay: Ex vivo inhibition of brain 11-beta-HSD1 in DIO mouse at 30 mg/kg, po after 16 hrs; assay type: functional; in short: as §2
# [22] = Half life in mouse at 5 mg/kg, iv and 10 mg/kg, po; assay type: ADME, organism-based; conditions: in vivo
# [23] = Volume of distribution at steady state in mouse at 5 mg/kg, iv and 10 mg/kg, po; assay type: ADME, organism-based; conditions: in vivo, read-out: Vdss
# [24] = Volume of distribution at terminal phase in mouse at 5 mg/kg, iv and 10 mg/kg, po; assay type: ADME, organism-based; conditions: in vivo, read-out: Vbeta
# [25] = Plasma clearance in mouse at 5 mg/kg, iv and 10 mg/kg, po; assay type: ADME, organism-based
# [26] = AUC in mouse at 5 mg/kg, iv and 10 mg/kg, po; assay type: ADME, organism-based; conditions: plasma
# [27] = Oral bioavailability in mouse at 5 mg/kg, iv and 10 mg/kg, po; assay type: ADME, organism-based; conditions: in vivo
# T1 sequence (P28845 whole entry): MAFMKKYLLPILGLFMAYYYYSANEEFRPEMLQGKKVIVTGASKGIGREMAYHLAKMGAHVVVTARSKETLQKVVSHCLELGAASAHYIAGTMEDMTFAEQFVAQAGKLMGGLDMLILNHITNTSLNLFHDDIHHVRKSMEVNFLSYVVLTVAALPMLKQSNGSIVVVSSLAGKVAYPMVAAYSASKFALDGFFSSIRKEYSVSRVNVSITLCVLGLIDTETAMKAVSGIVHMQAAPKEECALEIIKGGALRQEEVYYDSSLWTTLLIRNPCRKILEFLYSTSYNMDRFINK
# 11-beta-hydroxysteroid dehydrogenase 1 (Mus musculus, UniProt P50172), sequence (P50172 whole entry): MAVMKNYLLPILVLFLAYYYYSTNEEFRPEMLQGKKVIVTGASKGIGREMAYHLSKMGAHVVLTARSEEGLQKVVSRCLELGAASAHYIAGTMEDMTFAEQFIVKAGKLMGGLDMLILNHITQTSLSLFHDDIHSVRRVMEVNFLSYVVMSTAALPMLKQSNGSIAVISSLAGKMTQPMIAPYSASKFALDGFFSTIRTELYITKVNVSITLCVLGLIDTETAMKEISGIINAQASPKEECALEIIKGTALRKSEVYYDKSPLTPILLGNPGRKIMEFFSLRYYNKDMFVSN
Compound,Ki [1] [nM],IC50 [2] [nM],Ki [3] [nM],IC50 [4] [nM],IC50 [5] [nM],remaining at 0.5 h [6] [%],also measured
CC(C)(Oc1c(Cl)cc(F)cc1Cl)C(=O)N[C@H]1C2CC3CC1C[C@](S(N)(=O)=O)(C3)C2,3,9000,2,> 100000,190,55,
CC(C)(Oc1ccccc1Cl)C(=O)N[C@H]1C2CC3CC1C[C@](S(C)(=O)=O)(C3)C2,5,5400,2,> 100000,120,,
COc1cc(F)ccc1OC(C)(C)C(=O)N[C@H]1C2CC3CC1C[C@](S(C)(=O)=O)(C3)C2,20,> 100000,7,> 100000,690,,
CC(=O)NS(=O)(=O)[C@]12CC3CC(C1)[C@@H](NC(=O)C(C)(C)Oc1ccc(Cl)cc1)C(C3)C2,170,,110,,,,
CC(C)(C(=O)N[C@H]1C2CC3CC1C[C@](S(N)(=O)=O)(C3)C2)c1ccccc1,8,> 100000,210,> 100000,420,,
CC(C)(Oc1ccc(F)cc1Cl)C(=O)N[C@H]1C2CC3CC1C[C@](S(=O)(=O)CCCN1CCOCC1)(C3)C2,110,15000,38,87000,500,< 1,
CC(C)(Oc1cccc(Cl)c1)C(=O)N[C@H]1C2CC3CC1C[C@](S(N)(=O)=O)(C3)C2,4,6300,6,> 100000,320,,
CN(C)S(=O)(=O)[C@]12CC3CC(C1)[C@@H](NC(=O)C(C)(C)Oc1ccc(Cl)cc1)C(C3)C2,,,21,100000,,< 1,
CC(C)(Oc1ccccc1)C(=O)N[C@H]1C2CC3CC1C[C@](S(N)(=O)=O)(C3)C2,,,13,> 100000,,62,
CC(C)(Oc1ccccc1Cl)C(=O)N[C@H]1C2CC3CC1C[C@](S(N)(=O)=O)(C3)C2,4,5500,2,> 100000,83,36,
CC(C)(Oc1cccc(Cl)c1)C(=O)N[C@H]1C2CC3CC1C[C@](S(C)(=O)=O)(C3)C2,,,10,> 100000,,7,
CC(C)(Oc1ccc(F)cc1Cl)C(=O)N[C@H]1C2CC3CC1C[C@](S(=O)(=O)CC(N)=O)(C3)C2,8,3300,4,> 100000,300,59,
CC(C)(Oc1ccc(Cl)cc1F)C(=O)N[C@H]1C2CC3CC1C[C@](S(C)(=O)=O)(C3)C2,,,8,> 100000,,63,
CC(C)(Oc1ccc(F)cc1Cl)C(=O)N[C@H]1C2CC3CC1C[C@](S(N)(=O)=O)(C3)C2,6,> 100000,3,> 100000,125,61,half-life [7]: 2.8 h; Vd [8]: 2.6 L/kg; Vd [9]: 3.5 L/kg; clearance [10]: 15 mL/min/kg; AUC [11]: 7000 ng·h/mL; bioavailability [12]: 61%; inhibition in vivo at 30 mg/kg (Mus musculus [13]): 70%; inhibition in vivo at 30 mg/kg (Mus musculus [14]): 78%; inhibition in vivo at 30 mg/kg (Mus musculus [15]): 82%; inhibition in vivo at 30 mg/kg (Mus musculus [16]): 62%; inhibition in vivo at 30 mg/kg (Mus musculus [17]): 88%; inhibition in vivo at 30 mg/kg (Mus musculus [18]): 93%; inhibition in vivo at 30 mg/kg (Mus musculus [19]): 29%; inhibition in vivo at 30 mg/kg (Mus musculus [20]): 48%; inhibition in vivo at 30 mg/kg (Mus musculus [21]): 73%
CC(C)(Oc1ccc(Cl)cc1)C(=O)N[C@H]1C2CC3CC1C[C@](S(C)(=O)=O)(C3)C2,,,8,> 100000,,70,
CC(C)(Oc1ccc(Cl)cc1)C(=O)N[C@H]1C2CC3CC1C[C@](S(N)(=O)=O)(C3)C2,,,,> 100000,,96,half-life [22]: 1.8 h; Vd [23]: 2.1 L/kg; Vd [24]: 2.1 L/kg; clearance [25]: 13.3 mL/min/kg; AUC [26]: 18300 ng·h/mL; bioavailability [27]: 150%
CCS(=O)(=O)[C@]12CC3CC(C1)[C@@H](NC(=O)C(C)(C)Oc1ccc(F)cc1Cl)C(C3)C2,,,7,> 100000,,,
CNS(=O)(=O)[C@]12CC3CC(C1)[C@@H](NC(=O)C(C)(C)Oc1ccc(Cl)cc1)C(C3)C2,,,,> 100000,,< 1,
CC(C)(Oc1ccccc1C(F)(F)F)C(=O)N[C@H]1C2CC3CC1C[C@](S(C)(=O)=O)(C3)C2,7,> 100000,3,> 100000,120,,
CC(C)(Oc1ccccc1OC(F)(F)F)C(=O)N[C@H]1C2CC3CC1C[C@](S(N)(=O)=O)(C3)C2,,,3,> 100000,,38,
